# Measurements taken from ChEMBL document CHEMBL1137254, “Structurally simple, potent, Plasmodium selective farnesyltransferase inhibitors that arrest the growth of malaria parasites” (J Med Chem, 2006).
# How the values were obtained:
# [1] = target: T1, Protein farnesyltransferase (PFT) (Plasmodium falciparum, UniProt Q5EI73+Q5EI74); experiment: Inhibition of Plasmodium falciparum PFT; type: protein-complex assay
# T1 sequence (Q5EI73 whole entry): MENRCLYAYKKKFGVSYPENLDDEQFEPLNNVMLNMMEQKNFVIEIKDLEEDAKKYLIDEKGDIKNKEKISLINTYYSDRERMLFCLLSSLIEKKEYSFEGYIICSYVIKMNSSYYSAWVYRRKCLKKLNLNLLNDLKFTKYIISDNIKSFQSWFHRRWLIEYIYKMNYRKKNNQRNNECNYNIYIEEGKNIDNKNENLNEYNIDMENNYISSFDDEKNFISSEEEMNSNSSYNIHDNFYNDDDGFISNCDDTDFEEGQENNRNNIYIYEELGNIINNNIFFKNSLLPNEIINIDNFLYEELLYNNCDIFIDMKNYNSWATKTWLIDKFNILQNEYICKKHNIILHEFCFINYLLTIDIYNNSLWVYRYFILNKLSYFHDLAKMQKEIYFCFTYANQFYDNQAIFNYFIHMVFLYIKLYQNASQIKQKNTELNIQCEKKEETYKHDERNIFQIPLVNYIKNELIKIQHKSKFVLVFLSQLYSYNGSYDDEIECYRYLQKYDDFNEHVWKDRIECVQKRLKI
# T1 sequence (Q5EI74 whole entry): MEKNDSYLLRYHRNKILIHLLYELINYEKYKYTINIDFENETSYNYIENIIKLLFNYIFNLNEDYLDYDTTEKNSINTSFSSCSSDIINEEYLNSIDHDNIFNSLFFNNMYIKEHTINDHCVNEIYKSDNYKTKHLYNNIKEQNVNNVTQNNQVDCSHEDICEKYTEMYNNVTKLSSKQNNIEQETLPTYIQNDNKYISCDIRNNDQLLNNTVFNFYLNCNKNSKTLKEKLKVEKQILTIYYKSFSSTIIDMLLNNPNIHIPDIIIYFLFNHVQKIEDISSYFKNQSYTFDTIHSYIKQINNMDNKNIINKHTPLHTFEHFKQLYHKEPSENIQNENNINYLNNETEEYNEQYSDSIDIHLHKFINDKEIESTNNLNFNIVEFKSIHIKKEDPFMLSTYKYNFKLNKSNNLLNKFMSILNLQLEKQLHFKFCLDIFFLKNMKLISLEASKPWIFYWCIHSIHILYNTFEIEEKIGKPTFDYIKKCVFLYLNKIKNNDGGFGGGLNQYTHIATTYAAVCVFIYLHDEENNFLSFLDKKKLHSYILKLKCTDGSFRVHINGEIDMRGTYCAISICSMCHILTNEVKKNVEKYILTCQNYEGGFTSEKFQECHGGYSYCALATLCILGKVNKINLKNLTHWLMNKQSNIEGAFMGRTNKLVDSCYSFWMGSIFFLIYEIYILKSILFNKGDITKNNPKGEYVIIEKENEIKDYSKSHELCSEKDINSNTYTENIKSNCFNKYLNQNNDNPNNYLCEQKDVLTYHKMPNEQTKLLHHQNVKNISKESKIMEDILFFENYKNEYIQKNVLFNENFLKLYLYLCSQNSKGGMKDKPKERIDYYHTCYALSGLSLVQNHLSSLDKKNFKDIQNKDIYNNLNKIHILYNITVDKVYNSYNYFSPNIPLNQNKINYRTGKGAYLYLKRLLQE
# [2] = AUC in rat at 50 mg/kg, po; type: ADME, organism-based; set-up: dose 50 mg/kg, route oral; details: plasma
# How it was run: (§1)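 Oral gavage at 50 mg/kg in 90% saline, 3% ethanol, 7% Tween; inhibitor concentration in plasma followed over 5 h. Values are averages of three animals per species (mice or rats). Reported parameters are AUC, Cmax, Tmax and elimination t1/2.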
# [3] = Cmax in rat at 50 mg/kg, po; type: ADME, organism-based; set-up: dose 50 mg/kg, route oral; details: in vivo; how it was run: as §1
# [4] = Tmax in mouse at 50 mg/kg, po; type: ADME, organism-based; set-up: dose 50 mg/kg, route oral; details: in vivo; how it was run: as §1
# [5] = target: T2, Protein farnesyltransferase (PFT) (Plasmodium falciparum) (UniProt Q5EI73+Q5EI74); experiment: Inhibition of Plasmodium falciparum PFT at 5 nM
# [6] = target: T2, Protein farnesyltransferase (PFT) (Plasmodium falciparum); experiment: Inhibition of Plasmodium falciparum PFT at 50 nM
smiles,measurement,setting,value
Cc1ccccc1CN(CCN(Cc1cncn1C)c1ccc(C#N)cc1)S(=O)(=O)c1cn(C)cn1,IC50,[1],0.6 nM
same,AUC,[2],1.72 µM·h
same,Cmax,[3],1050 nM
same,Tmax,[4],40 min
same,inhibition,[5],95%
same,inhibition,[6],99%
